Measurements taken from ChEMBL document CHEMBL1137611, “Toward potent ghrelin receptor ligands based on trisubstituted 1,2,4-triazole structure. 2. Synthesis and pharmacological in vitro and in vivo evaluations” (J Med Chem, 2007).

Columns and labels:
[1] = target: T1, Growth hormone secretagogue receptor type 1 (Homo sapiens, UniProt Q92847); assay: Displacement of [125I]His9-ghrelin from human cloned GHS1a receptor expressed in LLC PK1 cells; format: cell-based
[2] = target: T1, Growth hormone secretagogue receptor type 1; assay: Activity at human GHS1a receptor expressed in CHO cells assessed as accumulation of intracellular calcium level at 10 uM relative to ghrelin; format: functional, cell-based
Summary of the method: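 CHO cells transiently electroporated with hGHS-R1a, loaded 24 h later with 1 μM Fluo-4AM (1 h, 37 °C, dark), then de-esterified 30 min at room temperature. Fluorescence (ex 485/em 525 nm) recorded over 60 s, compound at 10 μM added at 15 s. Triplicates, at least two independent experiments. Response expressed as percent of maximum with 0.1 μM ghrelin.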

[3] = target: T1, Growth hormone secretagogue receptor type 1; assay: Agonist activity at human GHS1a receptor expressed in CHO cells assessed as accumulation of intracellular calcium level; format: functional, cell-based
Summary of the method: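 Fluo-4AM calcium assay in CHO cells transiently expressing hGHS-R1a. Fluorescence recorded at ex 485/em 525 nm over 60 s after automated addition of increasing agonist concentrations. EC50 taken from the dose-response curve.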

[4] = species: Rattus norvegicus; assay: Effect on cumulative food intake per 100 g body weight of Sprague-Dawley rat at 160 ug after 2 hrs; format: functional
Summary of the method: (§1)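 Young-adult male rats (125–150 g), singly housed, acclimated 1 week and trained daily for a further week. Test compound given sc at 160 μg/kg mid-morning, then returned to cages with a known amount of chow. Cumulative intake recorded at 2 or 6 h as g food/100 g body weight.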

[5] = species: Rattus norvegicus; assay: Inhibition of hexarelin-stimulated cumulative food intake per 100 g body weight of Sprague-Dawley rat at 160 ug after 2 hrs; format: functional
Summary of the method: (§2)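 Young-adult male rats (125–150 g), singly housed, acclimated and trained. Compound given sc at time −10 min (0, 20, 80, 160 or 320 μg/kg), then hexarelin 80 μg/kg sc at time 0. Rats returned to home cages with a known amount of chow. Cumulative intake recorded as g food/100 g body weight at 2 h and 6 h.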

[6] = species: Rattus norvegicus; assay: Effect on cumulative food intake per 100 g body weight of Sprague-Dawley rat at 160 ug after 6 hrs; format: functional; summary of the method: as §1
[7] = species: Rattus norvegicus; assay: Inhibition of hexarelin-stimulated cumulative food intake per 100 g body weight of Sprague-Dawley rat at 160 ug after 6 hrs; format: functional; summary of the method: as §2
[8] = target: T1, Growth hormone secretagogue receptor type 1; assay: Antagonist activity at human GHS1a receptor expressed in CHO cells assessed as accumulation of intracellular calcium level; format: functional, cell-based
[9] = test system: Rattus norvegicus; assay: Inhibition of hexarelin-stimulated cumulative food intake per 100 g body weight of Sprague-Dawley rat at 20 ug/kg; format: functional; summary of the method: as §2
[10] = test system: Rattus norvegicus; assay: Inhibition of hexarelin-stimulated cumulative food intake per 100 g body weight of Sprague-Dawley rat at 80 ug/kg; format: functional; summary of the method: as §2
[11] = test system: Rattus norvegicus; assay: Inhibition of hexarelin-stimulated cumulative food intake per 100 g body weight of Sprague-Dawley rat at 320 ug/kg; format: functional; summary of the method: as §2
[12] = test system: Rattus norvegicus; assay: Inhibition of growth hormone secretion in infant Sprague-Dawley rat at 160 ug/kg, sc; format: functional
Summary of the method: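 Male 10-day-old pups (~25 g), separated from dams 1 h before testing, groups of eight. Dosed sc with vehicle (DMSO, final 1:300), compound 160 μg/kg, or compound 10 min before hexarelin 80 μg/kg sc. Decapitated 15 min later; plasma GH measured by rat GH enzyme immunoassay and expressed as ng/mL against the NIDDK-rGH-RP-2 standard.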

T1 sequence (Q92847 whole entry): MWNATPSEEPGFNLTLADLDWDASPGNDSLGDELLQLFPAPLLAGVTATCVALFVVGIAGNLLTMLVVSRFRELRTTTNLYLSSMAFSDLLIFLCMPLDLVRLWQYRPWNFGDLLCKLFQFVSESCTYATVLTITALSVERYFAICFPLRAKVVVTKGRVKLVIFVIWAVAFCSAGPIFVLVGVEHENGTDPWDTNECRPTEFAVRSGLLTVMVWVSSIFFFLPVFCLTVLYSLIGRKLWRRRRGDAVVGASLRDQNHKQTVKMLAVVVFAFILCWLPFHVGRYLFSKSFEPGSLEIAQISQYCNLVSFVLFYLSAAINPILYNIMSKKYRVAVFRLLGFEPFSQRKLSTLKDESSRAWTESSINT

SMILES | IC50 [1] | Activity [2] | EC50 [3] | Activity [4] | Activity [5] | Activity [6] | Activity [7] | Kb [8] | Activity [9] | Activity [10] | Activity [11] | Activity [12]
COc1ccc(Cn2c(CCc3ccccc3)nnc2[C@@H](Cc2c[nH]c3ccccc23)NC(=O)[C@@H]2CCCCN2)c(OC)c1 | 134 nM | 0% |  |  |  |  |  |  |  |  |  | 
Cc1ncccc1-n1c(CCc2ccccc2)nnc1[C@@H](Cc1c[nH]c2ccccc12)NC(=O)C1CCNCC1 | > 1000 nM | 78% |  |  |  |  |  |  |  |  |  | 
O=C(N[C@H](Cc1c[nH]c2ccccc12)c1nnc(CCc2c[nH]c3ccccc23)n1-c1ccccc1)C1CCNCC1 |  | 100% | 2.3 nM |  |  |  |  |  |  |  |  | 
COc1ccc(Cn2c(CCc3ccccc3)nnc2[C@@H](Cc2c[nH]c3ccccc23)NC(=O)[C@@H]2CCCNC2)cc1 |  | 89% | 36 nM |  |  |  |  |  |  |  |  | 
CCc1ccc(Cn2c(CCc3ccccc3)nnc2[C@@H](Cc2c[nH]c3ccccc23)NC(=O)CN)cc1 | 759 nM | 0% |  | 0.01 g | 0.79 g | 0.03 g | 0.81 g |  |  |  |  | 
CCc1ccc(Cn2c(CCc3ccccc3)nnc2[C@@H](Cc2c[nH]c3ccccc23)NC(=O)C2CCNCC2)cc1 |  | 101% | 7.7 nM | 0.03 g | 1.4 g | 0.35 g | 1.66 g |  |  |  |  | 
O=C(N[C@H](Cc1c[nH]c2ccccc12)c1nnc(CCc2c[nH]c3ccccc23)n1Cc1ccccc1)C1CCNCC1 | 24 nM | 75% | 5.4 nM | 0.01 g | 0.38 g | 0.11 g | 0.6 g |  |  |  |  | 
COc1ccc(Cn2c(CCc3ccccc3)nnc2[C@@H](Cc2c[nH]c3ccccc23)NCCN)c(OC)c1 |  | 59% | 279 nM |  |  |  |  |  |  |  |  | 
COc1ccc(Cn2c(CCc3c[nH]c4ccccc34)nnc2[C@@H](Cc2c[nH]c3ccccc23)NC(=O)C2CCNCC2)c(OC)c1 |  | 77% | 0.6 nM | 0.01 g | 0.11 g | 0.01 g | 0.86 g |  |  |  |  | 
CC(C)(N)C(=O)N[C@H](Cc1c[nH]c2ccccc12)c1nnc(CCc2c[nH]c3ccccc23)n1Cc1ccccc1 |  | 73% |  |  |  |  |  |  |  |  |  | 
COc1ccc(Cn2c(CCc3c[nH]c4ccccc34)nnc2[C@@H](Cc2c[nH]c3ccccc23)NC(=O)[C@@H]2CCCN2)c(OC)c1 | 5.6 nM | 0% |  |  |  |  |  | 11 nM |  |  |  | 
COc1ccc(Cn2c(CCc3c[nH]c4ccccc34)nnc2[C@@H](Cc2c[nH]c3ccccc23)NC(=O)[C@@H]2CCCN2)cc1 |  | 2% |  | 0.05 g | 0.44 g | 0.2 g | 0.48 g | 6 nM |  |  |  | 
COc1ccc(Cn2c(CCc3c[nH]c4ccccc34)nnc2[C@@H](Cc2c[nH]c3ccccc23)NC(=O)[C@H]2CCCN2)cc1 |  | 7% |  | 0.01 g | 0.05 g | 0.03 g | 0.36 g | 7 nM | 0.17 g | 0.15 g | 0.58 g | 
COc1ccc(Cn2c(CCc3c[nH]c4ccccc34)nnc2[C@@H](Cc2c[nH]c3ccccc23)NC(=O)CN)c(OC)c1 |  | 0% |  | 0.01 g | 0.39 g | 0.01 g | 0.74 g | 27 nM |  |  |  | 
COc1ccc(Cn2c(CCc3c[nH]c4ccccc34)nnc2[C@@H](Cc2c[nH]c3ccccc23)NC(=O)[C@H]2CCCNC2)cc1 |  | 111% | 2.5 nM | 0.01 g | 0.62 g | 0.06 g | 0.76 g |  |  |  |  | 
COc1ccc(Cn2c(CCc3c[nH]c4ccccc34)nnc2[C@@H](Cc2c[nH]c3ccccc23)NC(=O)C(C)(C)N)cc1 |  | 9% |  |  |  |  |  | 4 nM |  |  |  | 
NCC(=O)N[C@H](Cc1c[nH]c2ccccc12)c1nnc(CCc2ccccc2)n1-c1ccccc1 | > 1000 nM | 7% |  |  |  |  |  |  |  |  |  | 

SMILES | IC50 [1] | Activity [2] | EC50 [3] | Activity [4] | Activity [5] | Activity [6] | Activity [7] | Kb [8] | Activity [9] | Activity [10] | Activity [11] | Activity [12]
O=C(N[C@H](Cc1c[nH]c2ccccc12)c1nnc(CCc2c[nH]c3ccccc23)n1Cc1ccccc1)[C@H]1CCCNC1 | 13 nM | 50% | 9.9 nM | 0.52 g | 0.16 g | 0.6 g | 0.62 g |  |  |  |  | 
CCc1ccc(-n2c(CCc3c[nH]c4ccccc34)nnc2[C@@H](Cc2c[nH]c3ccccc23)NC(=O)CN)cc1 | > 1000 nM | 4% |  |  |  |  |  |  |  |  |  | 
COc1ccc(Cn2c(CCc3ccccc3)nnc2[C@@H](Cc2c[nH]c3ccccc23)NC(=O)CN)c(OC)c1 | 154 nM | 0% |  | 0.01 g | 1.26 g | 0.08 g | 1.48 g |  |  |  |  | 
COc1ccc(-n2c(CCc3ccccc3)nnc2[C@@H](Cc2c[nH]c3ccccc23)NC(=O)CN)c(OC)c1 | > 1000 nM | 27% |  |  |  |  |  |  |  |  |  | 
COc1ccc(Cn2c(CCc3ccccc3)nnc2[C@@H](Cc2c[nH]c3ccccc23)NC(=O)[C@H]2CCCCN2)cc1 |  | 7% |  | 0.01 g | 0.85 g | 0.01 g | 1.07 g |  |  |  |  | 6.09 ng/mL
COc1ccc(Cn2c(CCc3c[nH]c4ccccc34)nnc2[C@@H](Cc2c[nH]c3ccccc23)NC(=O)C2CCNCC2)cc1 |  | 93% | 3 nM | 0.01 g | 0.4 g | 0.37 g | 1.05 g |  |  |  |  | 
COc1ccc(Cn2c(CCc3c[nH]c4ccccc34)nnc2[C@@H](Cc2c[nH]c3ccccc23)NC(=O)[C@H]2CCCNC2)c(OC)c1 | 6.5 nM | 48% | 5.3 nM | 0.01 g | 0.33 g | 0.01 g | 0.65 g |  |  |  |  | 
COc1ccc(Cn2c(CCc3ccccc3)nnc2[C@@H](Cc2c[nH]c3ccccc23)NC(=O)[C@@H]2C[C@@H](O)CN2)cc1 | 173 nM | 87% |  | 0.01 g | 0.02 g | 0.01 g | 0.35 g |  |  |  |  | 
CCc1ccc(-n2c(CCc3c[nH]c4ccccc34)nnc2[C@@H](Cc2c[nH]c3ccccc23)NC(=O)[C@@H]2CCCN2)cc1 | 350 nM | 5% |  |  |  |  |  |  |  |  |  | 
COc1ccc(Cn2c(CCc3ccccc3)nnc2[C@@H](Cc2c[nH]c3ccccc23)NC(=O)CN)cc1 |  | 0% |  | 0.01 g | 0.01 g | 0.04 g | 0.28 g |  | 0.63 g | 0.56 g | 0.36 g | 9.85 ng/mL
COc1ccc(Cn2c(CCc3ccccc3)nnc2[C@@H](Cc2c[nH]c3ccccc23)NC(=O)C2CCCCN2)cc1 (single isomer, unassigned) |  | 3% |  | 0.01 g | 0.06 g | 0.01 g | 0.56 g |  |  |  |  | 
COc1ccc(Cn2c(CCc3ccccc3)nnc2[C@@H](Cc2c[nH]c3ccccc23)NC(=O)[C@H]2CCCNC2)cc1 |  | 20% |  |  |  |  |  | 10 nM |  |  |  | 
COc1ccc(Cn2c(CCc3c[nH]c4ccccc34)nnc2[C@@H](Cc2c[nH]c3ccccc23)NC(=O)[C@H]2CCCCN2)cc1 |  | 0% |  | 0.04 g | 1.25 g | 0.06 g | 1.68 g | 8 nM |  |  |  | 
CCc1ccc(-n2c(CCc3c[nH]c4ccccc34)nnc2[C@@H](Cc2c[nH]c3ccccc23)NC(=O)C2CCNCC2)cc1 | 96 nM | 100% | 15 nM |  |  |  |  |  |  |  |  | 
CCc1ccc(Cn2c(CCc3ccccc3)nnc2[C@@H](Cc2c[nH]c3ccccc23)NC(=O)[C@H]2CCCNC2)cc1 | 130 nM | 11% |  |  |  |  |  |  |  |  |  | 
COc1ccc(Cn2c(CCC3C=Nc4ccccc43)nnc2[C@@H](Cc2c[nH]c3ccccc23)NC(=O)CN)cc1 (stereo partly drawn) | 138 nM | 2% |  |  |  |  |  |  |  |  |  | 
